Tests used:
[1] = Rate of acetate production by the compound was determined; format: ADME
In short: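 Toxin at 100 μM in 25 mM sodium phosphate, pH 7.4, 1% DMSO, at 22–24 °C for up to 8 h. Acetic acid was then measured with a coupled enzyme assay (NAD to NADH, A340 every 5 s for 5 min, initial rate by linear regression, calibrated with 25–200 μM acetate standards). Percent of maximum fit to a single-exponential growth function; mean ± SEM of 3–9 experiments.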

[2] = Rate constant of solvolysis for the compound was determined; format: ADME
In short: (§1)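 Toxin at 100 μM (diluted from 10 mM DMSO stock) in 25 mM sodium phosphate, pH 7.4, 1% DMSO, at 22–24 °C for various times. Fit by nonlinear regression to a single-exponential decay; mean ± SEM of 3–9 independent experiments.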

[3] = Half-life was determined; format: ADME; in short: as §1
[4] = Apparent first-order rate of solvolysis for the bipinnatin-A(A4) was determined; format: ADME
[5] = Half-life of the bipinnatin-A(A4) was determined; format: ADME
BC3H-1 [6] = assay: Irreversible inhibition of [1251]alpha-bungarotoxin binding to Nicotinic acetylcholine receptor (neuronal and muscle) by bipinnatin-A on intact BC3H-1 cell lines; format: cell-based; conditions: dose or concentration not given here
In short: (§2)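 Each toxin was preincubated 0–8 h in pH 7.4 phosphate buffer, then its HPLC-isolated peak was dissolved in Hepes/KCl assay buffer pH 7.4 with 1% DMSO. BC3H-1 cells were equilibrated 20 min at 22–24 °C, given the toxin for 1 h, washed, then given saturating [125I]-α-bungarotoxin (15–20 nM) for 1 h. Bound label was gamma-counted, nonspecific binding defined with 100 nM α-bungarotoxin, run in triplicate.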

BC3H-1 [7] = assay: Irreversible inhibition of [1251]alpha-bungarotoxin binding to Nicotinic acetylcholine receptor (neuronal and muscle) by bipinnatin-A(A4) on intact BC3H-1 cell lines; format: cell-based; conditions: dose or concentration not given here; in short: as §2
BC3H-1 [8] = assay: Irreversible inhibition rate of [1251]alpha-bungarotoxin binding to Nicotinic acetylcholine receptor (neuronal and muscle) by bipinnatin-A on intact BC3H-1 cell lines; format: cell-based
In short: (§3)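 Toxin diluted to 100 µM in assay buffer with 1% DMSO was added straight onto BC3H-1 cells. At set times it was removed and remaining receptors were measured with saturating [125I]-α-bungarotoxin. The log of specific binding relative to time zero was plotted against time. Rates came from nonlinear regression, double-exponential where applicable, from at least two independent experiments.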

BC3H-1 [9] = assay: Irreversible inhibition rate of [1251]alpha-bungarotoxin binding to Nicotinic acetylcholine receptor (neuronal and muscle) by bipinnatin-A(A4) on intact BC3H-1 cell lines; format: cell-based; in short: as §3
[10] = Amount acetic acid produced by the compound; format: ADME
[11] = Amount of acetic acid produced by the compound; format: ADME

Activity [1] | T1/2 [3] | Acid hydrolysis [10] | SMILES | Ksolv [2] | half-life [3] | Activity [4] | half-life [5] | inhibition (BC3H-1 [6]) | inhibition (BC3H-1 [7]) | inhibition (BC3H-1 [8]) | inhibition (BC3H-1 [9]) | Activity [11]
0.735 h⁻¹ | 0.97 h |  | C=C(C=O)[C@H]1CC(OC(C)=O)[C@@]23O[C@@H]2C(C[C@]2(C)O[C@H]2C2=CC(C)=C(O2)C1OC(C)=O)OC3=O (some centres not stated) | 0.719 h⁻¹ | 0.97 h |  |  |  |  |  |  | 
 |  | 0.22 mol/mol | CC(=O)OCC[N+](C)(C)C [ACETYLCHOLINE] |  |  |  |  |  |  |  |  | 
0.589 h⁻¹ | 1.24 h |  | CC(=O)OC1C2=C(C)C=C(O2)[C@@H]2O[C@@]2(C)CC2OC(=O)[C@@]3(O[C@H]23)C(OC(C)=O)C[C@@H]1C1(C)CO1 (some centres not stated) | 0.596 h⁻¹ | 1.17 h |  |  |  |  |  |  | 
 |  |  | C=C(C)[C@@H]1CC2=C(C=O)C=C(O2)[C@@H]2O[C@@]2(C)C[C@H]2OC(=O)[C@@]3(O[C@H]23)[C@@H](OC(C)=O)C1 [LOPHOTOXIN] | 0.017 h⁻¹ | 40 h |  |  |  |  |  |  | 0.17 M⁻¹

SMILES | Activity [1] | T1/2 [3] | Acid hydrolysis [10] | Ksolv [2] | half-life [3] | Activity [4] | half-life [5] | inhibition (BC3H-1 [6]) | inhibition (BC3H-1 [7]) | inhibition (BC3H-1 [8]) | inhibition (BC3H-1 [9]) | Activity [11]
C=C(C(=O)OC)[C@H]1CC(OC(C)=O)[C@@]23O[C@@H]2C(C[C@]2(C)O[C@H]2C2=CC(C)=C(O2)C1OC(C)=O)OC3=O (some centres not stated) | 0.67 h⁻¹ | 1.04 h |  | 0.638 h⁻¹ | 1.08 h | 0.399 h⁻¹ | 1.74 h | 41.5% | 57.5% | 0.29 min⁻¹ | 0.033 min⁻¹ | 
